Measured values: ChEMBL document CHEMBL3526119, “Effect of the CYP2C8 genotype on the pharmacokinetics and pharmacodynamics of repaglinide” (Drug Metab Dispos, 2011)

What was measured:
Assay type in all cases: ADME, organism-based
Homo sapiens [1] = assay: Mean change in blood glucose concentration in healthy white human plasma SLCO1B1 521TC/CYP2C8*1/*3 combined genotype at 2 mg, po; conditions: in vivo
How it was run: (§1)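 Venous blood glucose was read at each blood sampling time after a single oral 2 mg dose, with fasting up to 6 h. […] Maximal change is the largest change from baseline. Mean change is the average difference between values up to 6 h post-dose and baseline.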

Homo sapiens [2] = assay: Maximal change in blood glucose concentration in healthy white human plasma with CYP2C8*1/*1 genotype at 2 mg, po up to 6 hrs; conditions: in vivo; how it was run: as §1
[3] = Oral clearance in healthy white human with CYP2C8*3/*3 genotype at 2 mg, po; conditions: in vivo
How it was run: (§2)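 Repaglinide was assayed by LC-MS/MS with diclofenac internal standard (LLOQ 0.098 µg/L). Noncompartmental analysis gave AUC by linear/log-linear trapezoidal rule extrapolated to infinity. Weight-adjusted oral clearance = dose/(AUC × body weight).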

Homo sapiens [4] = assay: Mean change in blood glucose concentration in healthy white human plasma SLCO1B1 521CC/CYP2C8*1/*3 combined genotype at 2 mg, po; conditions: in vivo; how it was run: as §1
Homo sapiens [5] = assay: Maximal change in insulin concentration in healthy white human plasma with CYP2C8*1/*3 genotype at 2 mg, po up to 6 hrs; conditions: in vivo
How it was run: (§3)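 Plasma insulin was sampled up to 6 h after a single oral 2 mg dose, with subjects fasting. It was measured by solid-phase enzyme-labelled chemiluminescent immunometric assay, calibration range 2–300 mU/l. Maximal change is the largest change from the baseline concentration within 6 h.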

[6] = AUC (0 to infinity) in healthy white human with SLCO1B1 521CC/CYP2C8*1/*3 combined genotype at 2 mg, po; parameters: dose 2 mg, time infinity, route oral; conditions: plasma
How it was run: (§4)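 Healthy Caucasians genotyped for CYP2C8*3 and SLCO1B1 521T>C were given a single oral 2 mg dose of repaglinide, and alcohol, caffeine and grapefruit were withheld. Plasma was sampled before dosing and at 15 times from 0.25 to 24 h. Drug was measured by LC-MS/MS against diclofenac internal standard, linear 0.098–79.139 µg/L. Noncompartmental analysis: Cmax taken as observed; AUC by linear/log-linear trapezoidal rule extrapolated to infinity.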

[7] = AUC (0 to infinity) in healthy white human at 2 mg, po; parameters: dose 2 mg, time infinity, route oral; conditions: plasma; how it was run: as §4
Homo sapiens [8] = assay: Maximal change in blood glucose concentration in healthy white human plasma at 2 mg, po up to 6 hrs; conditions: in vivo; how it was run: as §1
[9] = Oral clearance in healthy white human with CYP2C8*1/*3 genotype at 2 mg, po; conditions: in vivo; how it was run: as §2
[10] = Cmax in healthy white human at 2 mg, po; parameters: dose 2 mg, route oral; conditions: in vivo; how it was run: as §4
[11] = AUC (0 to infinity) in healthy white human with SLCO1B1 521TC/CYP2C8*1/*3 combined genotype at 2 mg, po; parameters: dose 2 mg, time infinity, route oral; conditions: plasma; how it was run: as §4
Homo sapiens [12] = assay: Maximal change in insulin concentration in healthy white human plasma with CYP2C8*3/*3 genotype at 2 mg, po up to 6 hrs; conditions: in vivo; how it was run: as §3
[13] = Tmax in healthy white human with CYP2C8*1/*3 genotype at 2 mg, po; conditions: in vivo
Homo sapiens [14] = assay: Mean change in insulin concentration in healthy white human plasma with CYP2C8*1/*3 genotype at 2 mg, po up to 6 hrs; conditions: in vivo
How it was run: (§5)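 Healthy Caucasians got a single 2 mg oral dose and were genotyped for CYP2C8*3 and SLCO1B1 521T>C. Plasma insulin was sampled from pre-dose to 6 h and measured by solid-phase enzyme-labelled chemiluminescent immunometric assay (calibration 2–300 mU/l). Mean change is the average of post-dose values minus baseline up to 6 h, summarised per genotype group.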

[15] = Cmax in healthy white human with CYP2C8*3/*3 genotype at 2 mg, po; parameters: dose 2 mg, route oral; conditions: in vivo; how it was run: as §4
Homo sapiens [16] = assay: Mean change in insulin concentration in healthy white human plasma with SLCO1B1 521TC/CYP2C8*1/*3 combined genotype at 2 mg, po; conditions: in vivo; how it was run: as §5
Homo sapiens [17] = assay: Maximal change in insulin concentration in healthy white human plasma with CYP2C8*1/*1 genotype at 2 mg, po up to 6 hrs; conditions: in vivo; how it was run: as §3
Homo sapiens [18] = assay: Mean change in blood glucose concentration in healthy white human plasma SLCO1B1 521TC/CYP2C8*1/*1 combined genotype at 2 mg, po; conditions: in vivo; how it was run: as §1
[19] = Cmax in healthy white human with SLCO1B1 521TC/CYP2C8*3/*3 combined genotype at 2 mg, po; parameters: dose 2 mg, route oral; conditions: in vivo; how it was run: as §4
[20] = Cmax in healthy white human with SLCO1B1 521TC/CYP2C8*1/*1 combined genotype at 2 mg, po; parameters: dose 2 mg, route oral; conditions: in vivo; how it was run: as §4
[21] = AUC (0 to infinity) in healthy white human with CYP2C8*3/*3 genotype at 2 mg, po; parameters: dose 2 mg, route oral, time infinity; conditions: plasma; how it was run: as §4
Homo sapiens [22] = assay: Mean change in blood glucose concentration in healthy white human plasma with CYP2C8*1/*1 genotype at 2 mg, po up to 6 hrs; conditions: in vivo
How it was run: (§6)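 Single 2 mg oral dose in healthy Caucasian volunteers genotyped for CYP2C8*3, with SLCO1B1 521T>C also typed. […] Mean change is the average difference between values up to 6 h post-dose and baseline. Fasting lasted to 6 h. Mean with 95% CI or SD by genotype group.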

[23] = Cmax in healthy white human with SLCO1B1 521TT/CYP2C8*3/*3 combined genotype at 2 mg, po; parameters: dose 2 mg, route oral; conditions: in vivo; how it was run: as §4
Homo sapiens [24] = assay: Mean change in blood glucose concentration in healthy white human plasma SLCO1B1 521CC/CYP2C8*3/*3 combined genotype at 2 mg, po; conditions: in vivo; how it was run: as §1
Homo sapiens [25] = assay: Mean change in blood glucose concentration in healthy white human plasma SLCO1B1 521TC/CYP2C8*3/*3 combined genotype at 2 mg, po; conditions: in vivo; how it was run: as §6
[26] = AUC (0 to infinity) in healthy white human with SLCO1B1 521TT/CYP2C8*3/*3 combined genotype at 2 mg, po; parameters: dose 2 mg, time infinity, route oral; conditions: plasma; how it was run: as §4
Homo sapiens [27] = assay: Mean change in insulin concentration in healthy white human plasma with SLCO1B1 521TC/CYP2C8*3/*3 combined genotype at 2 mg, po; conditions: in vivo; how it was run: as §5
Homo sapiens [28] = assay: Maximal change in insulin concentration in healthy white human plasma at 2 mg, po up to 6 hrs; conditions: in vivo; how it was run: as §3
[29] = Cmax in healthy white human with SLCO1B1 521TC/CYP2C8*1/*3 combined genotype at 2 mg, po; parameters: dose 2 mg, route oral; conditions: in vivo; how it was run: as §4
Homo sapiens [30] = assay: Mean change in insulin concentration in healthy white human plasma with SLCO1B1 521CC/CYP2C8*3/*3 combined genotype at 2 mg, po; conditions: in vivo; how it was run: as §5
[31] = Cmax in healthy white human with SLCO1B1 521CC/CYP2C8*1/*3 combined genotype at 2 mg, po; parameters: dose 2 mg, route oral; conditions: in vivo; how it was run: as §4
Homo sapiens [32] = assay: Mean change in blood glucose concentration in healthy white human plasma with CYP2C8*1/*3 genotype at 2 mg, po up to 6 hrs; conditions: in vivo; how it was run: as §6
[33] = Oral bioavailability in human; conditions: in vivo
[34] = Cmax in healthy white human with SLCO1B1 521TT/CYP2C8*1/*3 combined genotype at 2 mg, po; parameters: dose 2 mg, route oral; conditions: in vivo; how it was run: as §4
Homo sapiens [35] = assay: Maximal change in blood glucose concentration in healthy white human plasma with CYP2C8*3/*3 genotype at 2 mg, po up to 6 hrs; conditions: in vivo; how it was run: as §1

Work on `CCOc1cc(CC(=O)N[C@@H](CC(C)C)c2ccccc2N2CCCCC2)ccc1C(=O)O` [REPAGLINIDE] yielded an Activity (Homo sapiens [1]) of -1 mM, an Activity (Homo sapiens [2]) of -1.62 mM and a CL/F [3] of 8 mL/min/kg. It also gave an Activity (Homo sapiens [4]) of -0.2 mM, an Activity (Homo sapiens [5]) of 17.3 mU/L and an AUC(0-inf) [6] of 18.2 ng·h/mL. It also gave an AUC(0-inf) [7] of 97.4 ng·h/mL, an Activity (Homo sapiens [8]) of -1.69 mM and a CL/F [9] of 7.67 mL/min/kg. The Cmax [10] was 52.8 ng/mL, the AUC(0-inf) [11] was 77.2 ng·h/mL and the Activity (Homo sapiens [12]) was 8.3 mU/L. The Tmax [13] was 48 min, the Activity (Homo sapiens [14]) was 5.2 mU/L and the Cmax [15] was 38.5 ng/mL. It also gave an Activity (Homo sapiens [16]) of 5.6 mU/l, an Activity (Homo sapiens [17]) of 23.9 mU/L and an Activity (Homo sapiens [18]) of -0.5 mM. The Cmax [19] was 15.3 ng/mL, the Cmax [20] was 83.7 ng/mL and the AUC(0-inf) [21] was 72.4 ng·h/mL. The Activity (Homo sapiens [22]) was -0.42 mM, the Cmax [23] was 36.6 ng/mL and the Activity (Homo sapiens [24]) was -0.8 mM. It also gave an Activity (Homo sapiens [25]) of -0.2 mM, an AUC(0-inf) [26] of 116 ng·h/mL and an Activity (Homo sapiens [27]) of 1.5 mU/l. For the same compound, the Activity (Homo sapiens [28]) was 18.8 mU/L, the Cmax [29] was 45 ng/mL and the Activity (Homo sapiens [30]) was 6.1 mU/l. For the same compound, the Cmax [31] was 17.7 ng/mL, the Activity (Homo sapiens [32]) was -0.65 mM and the bioavailability [33] was 60%. The Cmax [34] was 57 ng/mL and the Activity (Homo sapiens [35]) was -1.48 mM.
